Source: PMC9308755 (Chemmedchem, 2022)
Blank lines part the entries; values can stand above or below the molecule they belong to.

Legend:
mouse TRPC5 = molecular target: T1, mouse TRPC5 (Mus musculus, UniProt Q9QX29); assay: Syncropatch automated patch clamp, inhibition of riluzole-induced TRPC5 currents; type: cell-based; conditions: for IC50: TRPC5 IC50, riluzole (30 μM)-induced TRPC5 current; for IC50 / TRPC5 activity (in words): Syncropatch
T1 sequence (Q9QX29 1-975): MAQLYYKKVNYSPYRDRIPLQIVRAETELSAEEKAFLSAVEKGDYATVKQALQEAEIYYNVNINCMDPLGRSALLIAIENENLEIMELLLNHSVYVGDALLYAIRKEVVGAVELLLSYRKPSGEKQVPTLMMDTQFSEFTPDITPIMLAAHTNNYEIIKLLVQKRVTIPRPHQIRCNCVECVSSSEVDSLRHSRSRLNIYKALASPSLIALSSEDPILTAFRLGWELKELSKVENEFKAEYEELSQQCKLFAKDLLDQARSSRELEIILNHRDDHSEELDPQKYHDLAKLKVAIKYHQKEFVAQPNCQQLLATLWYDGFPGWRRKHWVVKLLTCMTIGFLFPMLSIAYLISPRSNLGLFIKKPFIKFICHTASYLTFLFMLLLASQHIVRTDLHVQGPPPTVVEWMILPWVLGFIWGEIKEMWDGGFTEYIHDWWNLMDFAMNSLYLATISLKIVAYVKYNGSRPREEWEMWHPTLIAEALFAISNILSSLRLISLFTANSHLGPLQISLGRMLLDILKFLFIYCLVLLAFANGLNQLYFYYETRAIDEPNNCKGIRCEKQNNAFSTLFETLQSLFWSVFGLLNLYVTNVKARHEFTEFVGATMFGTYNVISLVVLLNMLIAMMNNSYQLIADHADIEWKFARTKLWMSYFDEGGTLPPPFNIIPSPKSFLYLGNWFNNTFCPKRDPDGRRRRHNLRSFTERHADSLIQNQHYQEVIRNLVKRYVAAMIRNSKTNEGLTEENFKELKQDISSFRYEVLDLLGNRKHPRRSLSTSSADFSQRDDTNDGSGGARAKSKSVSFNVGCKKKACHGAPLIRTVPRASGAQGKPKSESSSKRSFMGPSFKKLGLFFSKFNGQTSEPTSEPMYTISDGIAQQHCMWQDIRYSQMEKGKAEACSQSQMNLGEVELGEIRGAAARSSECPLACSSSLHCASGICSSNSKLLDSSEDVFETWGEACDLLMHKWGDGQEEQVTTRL
How it was run: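 Doxycycline-induced (0.5–1 μg/mL, 3 days) Flp-In T-REx-293 cells stably expressing mouse TRPC5, used in automated patch clamp. 200 ms ramps from −100 to +100 mV every 5–10 s. 30 μM riluzole activates currents and stays present with compound. Only cells with doubly-rectifying currents kept. % inhibition compares 3 ramps after vs before compound, normalized to a reference inhibitor at 3 μM. IC50 from three-parameter fit.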

[1] = Human liver microsome stability; type: in vitro ADME; conditions: liver microsomes
[2] = Mouse liver microsome stability; type: in vitro ADME; conditions: liver microsomes
[3] = Human plasma protein binding; type: in vitro ADME
[4] = Mouse plasma protein binding; type: in vitro ADME
In vivo rat cassette PK = conditions: for Brain / Plasma: Rat cassette (0.25 mpk); for Brain: brain level for Kp; for Plasma: plasma level for Kp; for Kp / C0 / MRT inf / Vd / clearance / half-life / AUC: rat, intravenous; for Kp: brain/plasma, 0.25 mpk; for C0 / MRT inf / Vd / clearance / half-life: in vivo; for C0 / MRT inf / Vd / clearance / half-life / AUC: 0.25 mg/kg; for AUC: plasma

SMILES: Fc1cc(Cl)ccc1Cn1c(N2CCCC2)nc2ccccc21 [9 n, 1‐(4‐Chloro‐2‐fluorobenzyl)‐2‐(pyrrolidin‐1‐yl)‐1H‐benzo[d]imidazole]
IC50 (mouse TRPC5): 840 ± 230 nM | CLint scaled [1]: 239 mL/min/kg | hCLHEP [1]: 18.5 mL/min/kg | CLint scaled [2]: 3200 mL/min/kg | mCLHEP [2]: 87.6 mL/min/kg | fraction unbound [3]: 0.01 | fraction unbound [4]: 0.0217

SMILES: O=S(=O)(c1ccccc1)n1c(N2CCCC2)nc2ccccc21 [9 v, 1‐(Phenylsulfonyl)‐2‐(pyrrolidin‐1‐yl)‐1H‐benzo[d]imidazole]
TRPC5 activity (in words) (mouse TRPC5): inactive

SMILES: CCCNc1nc2ccccc2n1Cc1ccc(Cl)cc1 [16 f, 1‐(4‐Chlorobenzyl)‐N‐propyl‐1H‐benzo[d]imidazol‐2‐amine]
IC50 (mouse TRPC5): 68 ± 106 nM | CLint scaled [1]: 127 mL/min/kg | hCLHEP [1]: 17.4 mL/min/kg | CLint scaled [2]: 867 mL/min/kg | mCLHEP [2]: 81.6 mL/min/kg | fraction unbound [3]: 0.014 | fraction unbound [4]: 0.036 | Brain (In vivo rat cassette PK): 163 | Plasma (In vivo rat cassette PK): 77.5 | Kp (In vivo rat cassette PK): 2.1 | C0 (In vivo rat cassette PK): 140 ng/mL | MRT inf (In vivo rat cassette PK): 37.9 min | Vd (In vivo rat cassette PK): 2.3 L/kg | clearance (In vivo rat cassette PK): 57.8 mL/min/kg | half-life (In vivo rat cassette PK): 43.3 min | AUC (In vivo rat cassette PK): 291 ng·h/mL

SMILES: O=c1[nH]ncc(-c2ccc3c(c2)nc(N2CCCC2)n3Cc2ccccc2)c1Cl [14 n, 5‐(1‐Benzyl‐2‐(pyrrolidin‐1‐yl)‐1H‐benzo[d]imidazol‐5‐yl)‐4‐chloropyridazin‐3(2H)‐one]
TRPC5 activity (in words) (mouse TRPC5): not as active as 1 | IC50 (mouse TRPC5): 7550 ± 2520 nM

SMILES: N#Cc1cc(Cn2c(N3CCCC3)nc3ccccc32)ccc1F [9 o, 2‐Fluoro‐5‐((2‐(pyrrolidin‐1‐yl)‐1H‐benzo[d]imidazol‐1‐yl)methyl)benzonitrile]
IC50 (mouse TRPC5): 540 ± 230 nM | CLint scaled [1]: 38.1 mL/min/kg | hCLHEP [1]: 13.2 mL/min/kg | CLint scaled [2]: 370 mL/min/kg | mCLHEP [2]: 72.5 mL/min/kg | fraction unbound [3]: 0.068 | fraction unbound [4]: 0.053 | Brain (In vivo rat cassette PK): 41.8 | Plasma (In vivo rat cassette PK): 69.7 | Kp (In vivo rat cassette PK): 0.6 | C0 (In vivo rat cassette PK): 221 ng/mL | MRT inf (In vivo rat cassette PK): 38.5 min | Vd (In vivo rat cassette PK): 1.8 L/kg | clearance (In vivo rat cassette PK): 61.3 mL/min/kg | half-life (In vivo rat cassette PK): 38.4 min | AUC (In vivo rat cassette PK): 262 ng·h/mL

SMILES: C[C@@H]1CCCN1c1nc2ccccc2n1Cc1ccc(Cl)cc1 [16 e, (R)‐1‐(4‐Chlorobenzyl)‐2‐(2‐methylpyrrolidin‐1‐yl)‐1H‐benzo[d]imidazole]
IC50 (mouse TRPC5): 2890 ± 700 nM

SMILES: CC1CCCCN1c1nc2ccccc2n1Cc1ccc(Cl)cc1 (stereo not shown) [16 a, 1‐(4‐Chlorobenzyl)‐2‐(2‐methylpiperidin‐1‐yl)‐1H‐benzo[d]imidazole]
TRPC5 activity (in words) (mouse TRPC5): not active

SMILES: Clc1ccc(Cn2c(N3CCCC3)nc3ccccc32)cn1 [9 t, 1‐((6‐Chloropyridin‐3‐yl)methyl)‐2‐(pyrrolidin‐1‐yl)‐1H‐benzo[d]imidazole]
IC50 (mouse TRPC5): 3110 ± 940 nM | inhibition at 3 µM (mouse TRPC5; read-out: % Inhibition @ 3 μM): 127%

SMILES: COc1ccc(Cn2c(N3CCCC3)nc3ccccc32)cc1F [9 g, 1‐(3‐Fluoro‐4‐methoxybenzyl)‐2‐(pyrrolidin‐1‐yl)‐1H‐benzo[d]imidazole]
IC50 (mouse TRPC5): 1780 ± 430 nM

SMILES: CC(C)CCNc1nc2ccccc2n1Cc1ccccc1 [7 g, 1‐Benzyl‐N‐isopentyl‐1H‐benzo[d]imidazol‐2‐amine]
IC50 (mouse TRPC5): 1300 ± 310 nM

SMILES: O=C(c1ccccc1)n1c(N2CCCC2)nc2ccccc21 [9 u, Phenyl(2‐(pyrrolidin‐1‐yl)‐1H‐benzo[d]imidazol‐1‐yl)methanone]
TRPC5 activity (in words) (mouse TRPC5): inactive

SMILES: O=S1(=O)CCN(c2nc3ccccc3n2Cc2ccc(Cl)cc2)CC1 [16 c, 4‐(1‐(4‐Chlorobenzyl)‐1H‐benzo[d]imidazol‐2‐yl)thiomorpholine‐1,1‐dioxide]
TRPC5 activity (in words) (mouse TRPC5): not active

SMILES: CCCNc1nc2ccccc2n1Cc1ccccc1 [7 f, 1‐Benzyl‐N‐propyl‐1H‐benzo[d]imidazol‐2‐amine]
IC50 (mouse TRPC5): 720 ± 210 nM | CLint scaled [1]: 103 mL/min/kg | hCLHEP [1]: 16.8 mL/min/kg | CLint scaled [2]: 796 mL/min/kg | mCLHEP [2]: 80.9 mL/min/kg | fraction unbound [3]: 0.041 | fraction unbound [4]: 0.108

SMILES: Cc1cc2nc(N3CCCC3)n(Cc3ccccc3)c2cc1C [14 b, 1‐Benzyl‐5,6‐dimethyl‐2‐(pyrrolidin‐1‐yl)‐1H‐benzo[d]imidazole]
TRPC5 activity (in words) (mouse TRPC5): moderate activity | IC50 (mouse TRPC5): 12300 nM

More lines, now with the values ahead:

IC50 (mouse TRPC5): 902 ± 340 nM
SMILES: Cc1ccc(Cn2c(N3CCCC3)nc3ccccc32)cc1 [9 k, 1‐(4‐Methylbenzyl)‐2‐(pyrrolidin‐1‐yl)‐1H‐benzo[d]imidazole]

IC50 (mouse TRPC5): 440 ± 140 nM | CLint scaled [1]: 278 mL/min/kg | hCLHEP [1]: 18.7 mL/min/kg | CLint scaled [2]: 4260 mL/min/kg | mCLHEP [2]: 88.2 mL/min/kg | fraction unbound [3]: 0.013 | fraction unbound [4]: 0.013
SMILES: Clc1ccc(Cn2c(N3CCCC3)nc3ccccc32)cc1 [9 e, 1‐(4‐Chlorobenzyl)‐2‐(pyrrolidin‐1‐yl)‐1H‐benzo[d]imidazole]

IC50 (mouse TRPC5): 720 ± 210 nM
SMILES: Clc1cccc(Cn2c(N3CCCC3)nc3ccccc32)c1 [9 d, 1‐(3‐Chlorobenzyl)‐2‐(pyrrolidin‐1‐yl)‐1H‐benzo[d]imidazole]

IC50 (mouse TRPC5): 1150 ± 330 nM
SMILES: COc1ccc2c(c1)nc(N1CCCC1)n2Cc1ccccc1 [14 h, 1‐Benzyl‐5‐methoxy‐2‐(pyrrolidin‐1‐yl)‐1H‐benzo[d]imidazole]

IC50 (mouse TRPC5): 1490 ± 310 nM
SMILES: Fc1cccc(Cn2c(N3CCCC3)nc3ccccc32)c1 [9 b, 1‐(3‐Fluorobenzyl)‐2‐(pyrrolidin‐1‐yl)‐1H‐benzo[d]imidazole]

TRPC5 activity (in words) (mouse TRPC5): not productive
SMILES: c1ccc(Cn2c(N3CCC4(CC3)CNC4)nc3ccccc32)cc1 [7 i, 7‐(1‐Benzyl‐1H‐benzo[d]imidazol‐2‐yl)‐2,7‐diazaspiro[3.5]nonane]

IC50 (mouse TRPC5): 4300 ± 1630 nM | CLint scaled [1]: 164 mL/min/kg | hCLHEP [1]: 17.9 mL/min/kg | CLint scaled [2]: 530 mL/min/kg | mCLHEP [2]: 77.0 mL/min/kg | fraction unbound [3]: 0.044 | fraction unbound [4]: 0.036
SMILES: c1ccc(Cn2c(N3CCCC3)nc3ccccc32)cc1 [7 c, 1‐Benzyl‐2‐(pyrrolidin‐1‐yl)‐1H‐benzo[d]imidazole]

IC50 (mouse TRPC5): 1150 ± 250 nM
SMILES: COc1ccc(Cn2c(N3CCCC3)nc3ccccc32)cc1 [9 f, 1‐(4‐Methoxybenzyl)‐2‐(pyrrolidin‐1‐yl)‐1H‐benzo[d]imidazole]

TRPC5 activity (in words) (mouse TRPC5): moderate activity
SMILES: c1ccc(Cn2c(CCN3CCCC3)nc3ccccc32)cc1 [7 j, 1‐Benzyl‐2‐(2‐(pyrrolidin‐1‐yl)ethyl)‐1H‐benzo[d]imidazole]

IC50 (mouse TRPC5): 590 ± 140 nM
SMILES: Fc1ccc(Cn2c(N3CCCC3)nc3ccccc32)cc1 [9 c, 1‐(4‐Fluorobenzyl)‐2‐(pyrrolidin‐1‐yl)‐1H‐benzo[d]imidazole]

TRPC5 activity (in words) (mouse TRPC5): not productive
SMILES: CN1CCC(N2CCN(c3nc4ccccc4n3Cc3ccccc3)CC2)CC1 [7 h, 1‐Benzyl‐2‐(4‐(1‐methylpiperidin‐4‐yl)piperazin‐1‐yl)‐1H‐benzo[d]imidazole]

TRPC5 activity (in words) (mouse TRPC5): not active
SMILES: CC1CCN(c2nc3ccccc3n2Cc2ccc(Cl)cc2)CC1 [16 b, 1‐(4‐Chlorobenzyl)‐2‐(4‐methylpiperidin‐1‐yl)‐1H‐benzo[d]imidazole]

IC50 (mouse TRPC5): 2690 nM
SMILES: Fc1ccccc1Cn1c(N2CCCC2)nc2ccccc21 [9 a, 1‐(2‐Fluorobenzyl)‐2‐(pyrrolidin‐1‐yl)‐1H‐benzo[d]imidazole]

IC50 (mouse TRPC5): 1900 nM
SMILES: Cc1cccc(Cn2c(N3CCCC3)nc3ccccc32)c1 [9 l, 1‐(3‐Methylbenzyl)‐2‐(pyrrolidin‐1‐yl)‐1H‐benzo[d]imidazole]
